Screens deposited in PubChem BioAssay by several laboratories.
TbMetRS inhib = Trypanosoma brucei MetRS inhibition; AID 624268; purified T. brucei MetRS, ATP depletion, Kinase-Glo luminescence; 0.4% of 360,000 active; inhibition, % at 11.9 µM;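 active = inhibition above a per-plate cutoff of the control wells' mean inhibition plus 3 SD, cut at about 5.5% in these data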;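 note: 0% = DMSO wells median and 100% = median of wells with control inhibitor compound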
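Assay system: T. brucei methionyl-tRNA synthetase, purified | Medium: HEPES buffer with MgCl2, KCl, DTT, spermine, BSA, pyrophosphatase | Compound: 11.9 µM single point | Incubation: 15 min enzyme-compound preincubation, 2 h reaction, 10 min detection, 25 °C | Measured by: Kinase-Glo luciferase luminescence reporting remaining unconsumed ATP | Measure: % inhibition normalized to control-well medians | Replication: Singlicate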
Efflux pump mplx = blocks antifungal efflux pumps in multiplex yeast assay. S. cerevisiae Candida pump triplex, Nile Red efflux. inhibition, % at 10 µM. 0.44% of 330,000 active. AID 485275;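 active = plate passing quality check with inhibition over a set limit, or well fluorescence over plate mean plus 4 SD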;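 note: Nile Red retained in pooled yeast measured as flow cytometry median fluorescence; 0% = buffer negative control and 100% = Enniatin B positive control; higher means more Nile Red kept so more efflux inhibition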
TAG inh = reduces triacylglycerol accumulation in H9c2 cells. inhibition, % at 12.5 µM. Nile Red lipid (TAG) fluorescence; cells loaded with 200 µM oleic acid. 0.66% of 230,000 active;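 active = pattern-corrected inhibition of lipid staining of at least 50% with the nuclear-stain viability signal not falling by more than 50%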;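 note: 0% = DMSO wells and 100% = triacsin C control wells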
SMARCA2 activ = SMARCA2 function activation, primary screen | MG213 cells, MMTV-luciferase reporter, dexamethasone, overnight | activation, % at 9.1 µM | 1% of 370,000 active | AID 652017; in the data active = activation above about 7.8%;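 note: 0% = vehicle wells and 100% = reference activator wells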
AHR act = human AHR activation | 2.5% of 320,000 active | AHR-responsive luciferase reporter cells, luminescence | activation, % at 5 µM | AID 2796 | P35869; in the data active = activation above about 47%;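 note: 0% = vehicle wells and 100% = reference agonist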
Target sequence (P35869 whole entry, looked up): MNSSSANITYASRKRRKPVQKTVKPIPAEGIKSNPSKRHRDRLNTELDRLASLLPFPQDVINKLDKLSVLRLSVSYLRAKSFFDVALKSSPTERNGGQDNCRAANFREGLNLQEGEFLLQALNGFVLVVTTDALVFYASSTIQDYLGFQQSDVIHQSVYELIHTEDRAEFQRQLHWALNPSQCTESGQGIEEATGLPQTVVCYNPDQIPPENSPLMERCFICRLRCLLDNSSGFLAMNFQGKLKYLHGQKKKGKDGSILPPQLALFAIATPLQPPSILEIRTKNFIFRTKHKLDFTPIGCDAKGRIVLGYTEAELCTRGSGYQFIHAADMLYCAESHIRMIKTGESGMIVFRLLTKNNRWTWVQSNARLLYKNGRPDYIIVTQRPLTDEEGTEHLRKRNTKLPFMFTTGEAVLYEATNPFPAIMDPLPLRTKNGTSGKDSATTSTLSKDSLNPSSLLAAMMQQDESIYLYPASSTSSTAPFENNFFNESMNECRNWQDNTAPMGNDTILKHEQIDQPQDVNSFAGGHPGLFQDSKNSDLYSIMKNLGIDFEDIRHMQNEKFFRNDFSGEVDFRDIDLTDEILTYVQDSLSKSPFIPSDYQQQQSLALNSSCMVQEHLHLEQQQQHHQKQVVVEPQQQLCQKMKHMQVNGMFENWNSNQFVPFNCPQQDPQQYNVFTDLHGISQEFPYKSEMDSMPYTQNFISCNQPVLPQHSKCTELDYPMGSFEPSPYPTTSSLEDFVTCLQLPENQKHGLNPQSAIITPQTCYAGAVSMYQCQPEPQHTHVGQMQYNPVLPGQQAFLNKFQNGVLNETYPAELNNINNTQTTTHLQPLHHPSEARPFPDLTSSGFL
Active calls of the source: *; · = no result given. Shown are actives, neighbours in structure and some others; about 4.1% of the full set was active somewhere.

SMILES | TbMetRS inhib | Efflux pump mplx | TAG inh | SMARCA2 activ | AHR act
CCNC(=O)N1CCN(c2ccc(N3CCN(Cc4ccccc4)[C@H](C)C3)c(C)c2)[C@@H](C)C1 | · | · | · | -4 | ·
Fc1ccc(CN2CCN(c3ncc(Cc4ccccc4)cn3)CC2)c(Cl)c1 | · | · | · | -8 | ·
Cc1ccc(C(=O)Nc2ccccc2-c2ccccc2)cc1[N+](=O)[O-] | -1 | 0 | · | -1 | 9
CCOC(=O)Nc1nnc(/C=C/c2ccc(OC)cc2)s1 | 0 | 0 | · | -2 | 74*
Cc1ccc(-c2ccc(/C=N/NC(=O)c3ccccc3O)o2)cc1 | · | 0 | · | · | 16
Cc1[nH]c2ccccc2c1/C=C/c1nc2ccccc2c(=O)n1CCO | 0 | 0 | 24 | 4 | 52*
N#C/C(=C(/O)CCl)c1nc2c(s1)CCc1ccccc1-2 | 0 | 0 | · | 2 | 67*
COc1ccc(/C=N/Nc2cc(C)nc3ccc(OC)cc23)c(OC)c1 | 0 | 0 | · | -7 | 43
CC(C)(C)c1ccc(C(=O)NC(=S)NNC(=O)c2cccs2)cc1 | -1 | 0 | · | 7 | 74*
CCCC(C)c1nnc(NC(=O)COc2ccc3c(c2)OCO3)s1 (centres undefined) | -1 | 0 | · | -4 | 53*
Cc1cc2nc3c(=O)n(CCc4ccccc4)c(=O)[nH]c3nc2cc1N | 0 | 0 | -12 | 1 | 8
COc1ccc(S(=O)(=O)Nc2cc(Sc3ncn[nH]3)c(O)c3ccccc23)cc1 | · | · | · | -9 | ·
CCOCC(=O)Nc1cc(C(=O)Nc2cccc(C)c2C)ccc1Cl | -1 | 0 | · | 1 | 0
Cc1ccsc1C1Nc2ccccc2-c2nc3ccccc3n21 (centres undefined) | -1 | 0 | -13 | 1 | 82*
O=C(c1ccccc1)c1cc2ccccc2oc1=O | -1 | 0 | · | 1 | 49*
COc1ccc(C(=O)CC2(O)C(=O)N(CN3CCOCC3)c3ccc(Br)cc32)cc1 (centres undefined) | · | · | · | 2 | ·
COc1ccc(Nc2cnn(-c3nc4ccccc4s3)c(=O)c2Cl)cc1 | 1 | 0 | · | 12* | 16
Cc1ccc(-c2csc3nc4c5ccccc5c(NCCCN(C)C)nn4c(=O)c23)cc1 | -1 | 0 | 59* | -1 | 1
NC(=O)c1cccc(-c2ccnc3c2CC(C(=O)NCc2ccco2)O3)c1 (centres undefined) | 0 | · | 39 | -1 | ·
COc1ccc2[nH]c3c(NCCN4CCCCC4)ncnc3c2c1 | 0 | 0 | · | · | 9
COC(=O)[C@]12C[C@H](CC(=O)NCc3cccc(C(F)(F)F)c3)C(=O)N(Cc3cccc4ccccc34)C1=C[C@H](C(C)C)O[C@@H]2C1CC1 | · | · | · | -3 | ·
CCC(C)Sc1nc2c(cnn2-c2ccccc2)c(=O)[nH]1 (centres undefined) | -1 | 1 | 15 | -2 | 66*
Cc1cc(N2CCN(C(=O)OC(C)(C)C)C[C@@H]2C)ccc1N1CCS(=O)(=O)CC1 | · | · | · | -1 | ·
CCOc1cc(CNc2ccc3cn[nH]c3c2)ccc1OC | 0 | 0 | · | 4 | 53*
Cc1c(C(=O)Nc2nc3ccccc3[nH]2)oc2ccccc12 | 0 | 0 | · | 4 | 68*
SMILES | TbMetRS inhib | Efflux pump mplx | TAG inh | SMARCA2 activ | AHR act
O=C(Nc1ccc(Cl)c([N+](=O)[O-])c1)Nc1nc2ccccc2s1 | · | 0 | · | · | 46
CC(=O)c1cc(-c2ccc(-c3cc(C(=O)O)c4ccccc4n3)cc2)c(=O)n2c1CCC2 | · | · | · | -3 | ·
CCOc1ccccc1Nc1ncnc2ccc(Br)cc12 | 0 | 0 | · | -1 | 76*
CCc1ccc(N2C(=O)C[C@@](C#N)(C(=O)OC)[C@H]2c2ccccc2)cc1 | · | · | · | -2 | ·
Cc1[nH]n(-c2ccccc2)c(=O)c1/C=N/N(c1ccccc1)c1ccccc1 | 0 | 0 | 3 | -3 | 2
O=C(COc1ccc(Cl)cc1Cl)NCc1ccco1 | 1 | 0 | 0 | 4 | 0
N#C/C(=C\c1c(Cl)cccc1Cl)c1nc2ccccc2[nH]1 | 0 | 1 | · | 4 | 69*
N#Cc1nc(-c2ccc(OCc3ccc(Cl)cc3)cc2)oc1NCCCn1ccnc1 | 0 | 0 | 7 | 1 | 14
Cc1c(C(=O)Nc2nonc2-c2ccc(F)cc2)oc2ccc(F)cc12 | -1 | 0 | · | -3 | 33
CCCCCCN1CCS(=O)(=O)N(Cc2ccc(F)cc2)C(C(=O)OC)C1 (centres undefined) | · | · | · | -2 | ·
COC(=O)c1cc2c(c3c4cc(C)ccc4n(S(=O)(=O)c4cccc(C)c4)c13)C(=O)N(Cc1ccccc1OC)C2 | · | · | · | 2 | ·
COc1ccc(-n2c(SCC(=O)Nc3cc(C)c(NC(=O)c4ccccc4)cc3OC)nnc2-c2ccco2)cc1 | · | · | · | -6 | ·
CC(=O)Nc1ccc(CCCCc2ccccc2)cc1 | 0 | · | -16 | -2 | ·
O=C(Cn1nnc(-c2ccncc2)n1)Nc1ccc(F)cc1F | · | · | · | -5 | ·
Cc1cc2cc(C)c(NCCNC(=O)c3ccccc3)nc2cc1C | 0 | 0 | 1 | 4 | 63*
Cc1cc(C2=NNC(=NC3CC3)SC2)c(C)n1-c1ccccc1 | 0 | · | · | -7 | ·
Oc1cccc(Nc2nc(NCC3CCCO3)c3ccccc3n2)c1 (centres undefined) | 5 | 0 | 1 | · | 79*
COc1cc(-c2cc(=O)c3ccccc3o2)ccc1O | 0 | 0 | · | 5 | 77*
Cc1ccccc1NC(=O)Nc1ccc2c(c1)C(=O)N(C)[C@H]1CC[C@H](CC(=O)NCC3CC3)O[C@@H]1CO2 | · | · | · | 0 | ·
CCOc1ccc(-n2c(SCC(=O)Nc3cccc4ccccc34)nnc2-c2ccccc2)cc1 | · | · | · | -1 | ·
O=C(c1cccc(F)c1F)N(Cc1ccccn1)CC1CCCO1 (centres undefined) | · | · | · | 4 | ·
CCCCn1c(SCC(=O)c2ccc(O)c(O)c2)nc2ccsc2c1=O | 0 | 0 | 5 | · | 6
O=C(Nc1nc2c(F)cc(F)cc2s1)C1CC(=O)N(Cc2ccco2)C1 (centres undefined) | 0 | 0 | 7 | -5 | 60*
N#C/C(=C\c1ccc(Sc2nc3ccccc3[nH]2)o1)c1ccccc1 | 0 | 0 | · | -3 | 3
CCC(=O)NNc1nc2c(C)cc(C)cc2s1 | 1 | 0 | 5 | -4 | 62*
SMILES | TbMetRS inhib | Efflux pump mplx | TAG inh | SMARCA2 activ | AHR act
COc1ccc(Br)cc1C1Nc2ccccc2C(=O)N1NC(=O)c1ccncc1 (centres undefined) | 0 | 0 | · | 0 | 10
CCOC(=O)CN1C=C(c2ccc3ccccc3n2)C(C[N+](=O)[O-])c2ccccc21 (centres undefined) | 0 | 0 | · | · | 67*
Cc1cccc(-n2c(O)cnc2Nc2nc(C)cc(C)n2)c1 | -1 | 1 | · | 0 | 65*
Cc1cccc(NC(=O)CNC(=O)c2ccc3c(c2)OCO3)n1 | 0 | 0 | -13 | 3 | 50*
COc1ccc(-c2cc3nc(-c4ccccc4)cc(N4CCN(C(C)=O)CC4)n3n2)cc1 | -1 | · | 31 | -7 | ·
CN(C)C(CNC(=O)c1coc2ccccc2c1=O)c1ccccc1 (centres undefined) | 0 | 0 | · | -1 | 5
CCOc1cccc2cc(-c3csc(NC(=O)CCC(=O)NCCN4CCCCC4C)n3)c(=O)oc12 (centres undefined) | 0 | 0 | -7 | 7.9* | 28
COc1ccc(/C=N/OCC(=O)NCc2cccs2)c(OC)c1 | 0 | 0 | · | 0 | 48*
